Experimental data as given in ChEMBL document CHEMBL1641600, “Novel bifunctional alkylating agents, 5,10-dihydropyrrolo[1,2-b]isoquinoline derivatives, synthesis and biological activity” (Bioorg Med Chem, 2011).
The source made the active and inactive calls. The calls are words filed in the database; no cut-off is given here.

What was measured:
[1] = Cytotoxicity against human OECM1 cells after 72 hrs by Alamar blue assay; format: functional, cell-based; details: OECM1, 72 h
Method in brief: (§1)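 H1299, PC3, OECM1 and U87 cells exposed 72 h to six or seven drug concentrations. Alamar blue added for 6 h at 37 °C; absorbance read at 570 and 600 nm. IC50 obtained from dose-effect data by the median-effect principle.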

[2] = Cytotoxicity against human U87 cells after 72 hrs by Alamar blue assay; format: functional, cell-based, U-87MG ATCC; details: U-87 MG; method in brief: as §1
[3] = Cytotoxicity against human H1299 cells after 72 hrs by Alamar blue assay; format: functional, cell-based; details: NCI-H1299, 72 h; method in brief: as §1
PC-3 = experiment: Cytotoxicity against human PC3 cells after 72 hrs by Alamar blue assay; format: functional, cell-based; details: PC-3, 72 h; method in brief: as §1
MX1 [4] = experiment: Cytotoxicity against human MX1 cells after 72 hrs by SRB assay; format: functional, cell-based; details: MX1, 72 h
Method in brief: (§2)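 MX-1 breast and HCT-116 colon carcinoma cells exposed 72 h to six or seven drug concentrations. Growth measured by SRB assay with microplate absorbance. IC50 obtained from dose-effect data by the median-effect principle.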

HCT-116 = experiment: Cytotoxicity against human HCT116 cells after 72 hrs by SRB assay; format: functional, cell-based; details: HCT-116, 72 h; method in brief: as §2
CCRF-CEM [5] = experiment: Cytotoxicity against vinblastine-resistant human CCRF-CEM cells after 72 hrs by XTT assay; format: functional, cell-based
Method in brief: (§3)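 Leukemic CCRF-CEM and its Taxol- and vinblastine-resistant sublines exposed 72 h to six or seven drug concentrations. XTT with phenazine methosulfate added for 6 h at 37 °C; absorbance read at 450 and 630 nm. IC50 obtained from dose-effect data by the median-effect principle.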

CCRF-CEM [6] = experiment: Cytotoxicity against Taxol-resistant human CCRF-CEM cells after 72 hrs by XTT assay; format: functional, cell-based; method in brief: as §3
CCRF-CEM [7] = experiment: Cytotoxicity against human CCRF-CEM cells after 72 hrs by XTT assay; format: functional, cell-based; method in brief: as §3
MX1 [8] = experiment: Antitumor activity against human MX1 cells implanted in mouse assessed as complete suppression in tumor size at 30 mg/kg, iv Q2D for 2 times measured on day 8 and 10; format: functional, organism-based; parameters: dose 30 mg/kg
Method in brief: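 Athymic nu/nu nude mice (outbred Swiss background, male, ≥8 weeks, about 22 g) bearing human tumor xenografts; MX-1 dosed iv Q2D×2 (day 8 and 10), SK-OV-3 dosed iv QD×4 from day 22. Tail-vein injection in DMSO/Tween 80/saline vehicle at the maximal tolerable dose. Tumor volume measured by caliper (length×width×height or width); body weight followed; n = 4.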

Nucleic Acid = experiment: Induction of Escherichia coli pEGFP-N1 DNA cross-linking at 1 to 20 uM after 2 hrs by alkaline agarose gel shift assay; format: nucleic-acid assay
Method in brief: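 pEGFP-N1 plasmid DNA (1.5 µg) incubated with compound (1–20 µM) in binding buffer (3 mM NaCl/1 mM sodium phosphate pH 7.4, 1 mM EDTA) for 2 h at 37 °C. Plasmid then linearized with BamHI, ethanol-precipitated, and resolved on alkaline agarose gel into single-stranded and cross-linked bands. Melphalan (1, 5, 10 µM) as positive control.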

CCRF-CEM [9] = experiment: Ratio of IC50 for Taxol-resistant human CCRF-CEM cells to IC50 for human CCRF-CEM cells
NCI-H1299 [10] = experiment: Cell cycle arrest in human H1299 cells assessed as accumulation at S phase at 5 uM after 24 hrs by propidium iodide staining-based flow cytometry; details: NCI-H1299, 24 h
NCI-H1299 [11] = experiment: Cell cycle arrest in human H1299 cells assessed as accumulation at G1 phase at 5 uM after 24 hrs by propidium iodide staining-based flow cytometry; details: NCI-H1299, 24 h
NCI-H1299 [12] = experiment: Cell cycle arrest in human H1299 cells assessed as accumulation at S phase at 2.5 uM after 24 hrs by propidium iodide staining-based flow cytometry; details: NCI-H1299, 24 h
NCI-H1299 [13] = experiment: Cell cycle arrest in human H1299 cells assessed as accumulation at S phase at 1.25 uM after 24 hrs by propidium iodide staining-based flow cytometry; details: NCI-H1299, 24 h
NCI-H1299 [14] = experiment: Cell cycle arrest in human H1299 cells assessed as accumulation at G1 phase at 2.5 uM after 24 hrs by propidium iodide staining-based flow cytometry; details: NCI-H1299, 24 h
NCI-H1299 [15] = experiment: Cell cycle arrest in human H1299 cells assessed as accumulation at G2/M phase at 5 uM after 24 hrs by propidium iodide staining-based flow cytometry; details: NCI-H1299, 24 h
NCI-H1299 [16] = experiment: Cell cycle arrest in human H1299 cells assessed as accumulation at G1 phase at 1.25 uM after 24 hrs by propidium iodide staining-based flow cytometry; details: NCI-H1299, 24 h
NCI-H1299 [17] = experiment: Cell cycle arrest in human H1299 cells assessed as accumulation at subG1 phase at 5 uM after 24 hrs by propidium iodide staining-based flow cytometry; details: NCI-H1299, 24 h
NCI-H1299 [18] = experiment: Cell cycle arrest in human H1299 cells assessed as accumulation at G2/M phase at 2.5 uM after 24 hrs by propidium iodide staining-based flow cytometry; details: NCI-H1299, 24 h
NCI-H1299 [19] = experiment: Cell cycle arrest in human H1299 cells assessed as accumulation at G2/M phase at 1.25 uM after 24 hrs by propidium iodide staining-based flow cytometry; details: NCI-H1299, 24 h
NCI-H1299 [20] = experiment: Cell cycle arrest in human H1299 cells assessed as accumulation at subG1 phase at 2.5 uM after 24 hrs by propidium iodide staining-based flow cytometry; details: NCI-H1299, 24 h
NCI-H1299 [21] = experiment: Cell cycle arrest in human H1299 cells assessed as accumulation at subG1 phase at 1.25 uM after 24 hrs by propidium iodide staining-based flow cytometry; details: NCI-H1299, 24 h
SK-OV-3 = experiment: Antitumor activity against human SKOV3 cells implanted in mouse assessed as significant suppression in tumor size at 20 mg/kg, iv QD for 4 times measured on day 22

## Cc1c(CO)c(CO)c2n1Cc1ccccc1C2
[1]
  IC50: 6.1 µM
[2]
  IC50: 27.9 µM
[3]
  IC50: 2480 nM
PC-3
  IC50: 6.07 µM
MX1 [4]
  IC50: 660 nM
HCT-116
  IC50: 290 nM
CCRF-CEM [5]
  IC50: 90 nM
CCRF-CEM [6]
  IC50: 100 nM
CCRF-CEM [7]
  IC50: 80 nM
MX1 [8]
  Activity: Active
Nucleic Acid
  Activity: Active
CCRF-CEM [9]
  Ratio IC50: 1.22
NCI-H1299 [10]
  cell population % at 5 µM: 24.7%
NCI-H1299 [11]
  cell population % at 5 µM: 0.5%
NCI-H1299 [12]
  cell population % at 2.5 µM: 18.3%
NCI-H1299 [13]
  cell population % at 1.25 µM: 32.7%
NCI-H1299 [14]
  cell population % at 2.5 µM: 7.7%
NCI-H1299 [15]
  cell population % at 5 µM: 48.4%
NCI-H1299 [16]
  cell population % at 1.25 µM: 5.6%
NCI-H1299 [17]
  cell population % at 5 µM: 26.5%
NCI-H1299 [18]
  cell population % at 2.5 µM: 47.3%
NCI-H1299 [19]
  cell population % at 1.25 µM: 40.1%
NCI-H1299 [20]
  cell population % at 2.5 µM: 26.6%
NCI-H1299 [21]
  cell population % at 1.25 µM: 21.6%
SK-OV-3
  Activity: Active
